Results on 28 molecules are retold here after ChEMBL document CHEMBL1149808, “Cyclic nucleotide phosphodiesterase type 4 inhibitors: evaluation of pyrazolo[1,5-a]-1,3,5-triazine ring system as an adenine bioisostere” (Eur J Med Chem, 2008).

Assay [1] in a line: Inhibition of PDE4. Summed up:
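PDE4 from bovine aorta media layer; [³H]-cAMP hydrolysis, two-step assay, with 1 mM EGTA and cGMP 50 added to suppress PDE3, 50 mM Tris-HCl pH 7.5, 2 mM magnesium acetate, 1 mg/mL BSA, 1% DMSO. IC50 by regression over concentration-response data, mean of three runs.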

Assay [2] is described as follows: Inhibition of PDE1 at 10 uM in absence of calmodulin.
Assay [3] concerns the target T1, cGMP-dependent 3',5'-cyclic phosphodiesterase (Bos taurus) (UniProt P14099).
T1 sequence (whole entry): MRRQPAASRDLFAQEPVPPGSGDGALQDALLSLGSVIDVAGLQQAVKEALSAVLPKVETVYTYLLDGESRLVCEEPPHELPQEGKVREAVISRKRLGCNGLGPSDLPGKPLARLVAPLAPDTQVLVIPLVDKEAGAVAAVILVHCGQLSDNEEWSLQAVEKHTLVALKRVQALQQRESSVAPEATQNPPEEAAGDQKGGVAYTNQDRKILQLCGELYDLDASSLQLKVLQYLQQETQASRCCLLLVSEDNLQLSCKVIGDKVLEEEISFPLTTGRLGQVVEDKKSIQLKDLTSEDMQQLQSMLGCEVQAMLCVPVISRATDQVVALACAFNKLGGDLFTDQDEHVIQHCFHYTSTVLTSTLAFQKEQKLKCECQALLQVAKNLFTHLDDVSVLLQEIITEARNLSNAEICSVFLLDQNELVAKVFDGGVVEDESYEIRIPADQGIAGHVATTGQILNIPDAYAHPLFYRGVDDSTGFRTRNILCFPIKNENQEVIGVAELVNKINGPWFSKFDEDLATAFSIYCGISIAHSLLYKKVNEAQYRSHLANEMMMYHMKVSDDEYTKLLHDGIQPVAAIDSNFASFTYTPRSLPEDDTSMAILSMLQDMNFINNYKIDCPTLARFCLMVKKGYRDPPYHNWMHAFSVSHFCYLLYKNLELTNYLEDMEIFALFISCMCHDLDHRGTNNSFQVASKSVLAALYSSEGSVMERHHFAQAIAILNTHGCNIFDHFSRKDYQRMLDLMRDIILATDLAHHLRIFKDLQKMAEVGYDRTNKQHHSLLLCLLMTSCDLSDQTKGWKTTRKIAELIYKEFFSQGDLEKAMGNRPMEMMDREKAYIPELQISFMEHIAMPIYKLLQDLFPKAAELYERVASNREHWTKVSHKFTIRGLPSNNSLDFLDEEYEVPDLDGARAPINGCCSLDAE
As to the kind of experiment: Inhibition of bovine aorta PDE2 at 10 uM in absence of cGMP.

The nature of assay [4]: Inhibition of PDE3 at 10 uM. Summed up:
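Bovine aortic media PDE3, two-step assay with [³H]-cAMP plus 1 mM EGTA in Tris-HCl 50 mM pH 7.5, 2 mM Mg acetate, BSA 1 mg/mL; rolipram 50 present to block PDE4 contamination. DMSO 1% final.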

The nature of assay [5]: Inhibition of PDE5 at 10 uM. Summed up: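 Bovine aortic media PDE5 measured as [³H]-cGMP hydrolysis in two-step assay with 1 mM EGTA, 50 mM Tris-HCl pH 7.5, 2 mM magnesium acetate, 1 mg/mL BSA; inhibitor in DMSO, 1% final.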
Assay [6] is described as follows: Inhibition of PDE1 in presence of calmodulin. In short, it runs like this:
(§1)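 PDE1 purified from bovine aorta media layer; two-step radioassay with [³H]-cGMP substrate in 50 mM Tris-HCl pH 7.5, 2 mM magnesium acetate, 1 mg/mL BSA. Calmodulin-activated state: 18 nM calmodulin plus 10 mM CaCl₂. Inhibitors from DMSO, 1% final. IC50 by regression from concentration-response curves, mean of three determinations.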

In assay [7] the target is T2, cGMP-dependent 3',5'-cyclic phosphodiesterase (Bos taurus, UniProt P14099).
T2 sequence (P14099 whole entry): T1 sequence (whole entry)
As to the kind of experiment: Inhibition of bovine aorta PDE2 in presence of cGMP. In short, it runs like this: (§2)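 PDE2 isolated from cultured bovine aortic endothelial cells; two-step assay using [³H]-cAMP plus 1 mM EGTA in 50 mM Tris-HCl pH 7.5, 2 mM magnesium acetate, 1 mg/mL BSA; activated state with 5 cGMP. DMSO 1% final; IC50 by regression from concentration-response curves, three determinations.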

The nature of assay [8]: Inhibition of PDE1 at 10 uM in presence of calmodulin. In short, it runs like this:
as §1

Assay [9] deals with T1, cGMP-dependent 3',5'-cyclic phosphodiesterase (Bos taurus). As to the kind of experiment: Inhibition of bovine aorta PDE2 at 10 uM in presence of cGMP. Summed up: as §2
Assay [10] concerns PBMC. As to the kind of experiment: Antiinflammatory activity in human PBMC assessed as inhibition of LPS-stimulated TNFalpha release after 24 hrs by trypan blue exclusion test. The format is functional, cell-based. Particulars: in the assay text read “ELISA” for “trypan blue exclusion test”. Summed up: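 Human PBMCs from density-gradient interface, washed in HBSS-CMF, 2 × 10⁶ cells/mL, exposed to drug 10^-8 to 10^-5 M with or without Salmonella abortus equi LPS, 24 h, 37 °C, 5% CO₂. Supernatants stored at -80 °C, then TNFα measured by two-site ELISA (OD 450 nm, o-phenylenediamine), interpolated on standard curve by four-parameter logistics; viability by Trypan blue exclusion.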
(An ELISA detects its analyte on a solid surface through an enzyme-linked reagent.)

The IC50 is the concentration that gives 50% inhibition. In the case of `CNc1nc(C)nc2c(-c3cccc(C(F)(F)F)c3)cnn12`, 0.13 µM corresponded to half-maximal inhibition in assay [1] (IC50).

Turning to `CNc1nc(C)nc2c(-c3ccco3)cnn12`, in [1], the IC50 was determined as 3.1 µM.

As a reminder, the inhibition is the percentage by which the read-out fell short of the control. As to `CNc1nc(C)nc2c(Cc3ccccc3)cnn12`, the results for the IC50 in [1], in [6] and in assay [7] were 0.098 µM, 14 µM and 56 µM, respectively. Also, the inhibition in assay [2] was found to be 37%; in assay [3] it was 19%; in assay [4], 8.6%; in assay [5] it was 33%.

Consider `CCCc1nc(NC)n2ncc(Cc3ccccc3OC)c2n1`, for which, in assay [1], the half-inhibitory concentration (IC50) stood at 0.013 µM. Moreover, the inhibition was 27% in assay [2]; 35% in assay [8]; 19% in [3]; 31% in [9]; 16% in [4]; 38% in assay [5]. Moreover, the Activity result in [10] was “Dose-dependent effect”.

The molecule `CNc1nc(C)nc2c(-c3ccccc3)cnn12` returned a 50% inhibitory concentration (IC50) in [1] of 0.27 µM. Moreover, the inhibition was 21% in assay [2]; 20% in [8]; 3.6% in assay [3]; 11% in [9]; 2.7% in [4]; 11% in assay [5].

`CCCc1nc(NC)c2ncn(Cc3ccccc3)c2n1` returned an IC50 in [1] of 0.088 µM.

With `CNc1nc(C(F)(F)F)nc2c(Cc3ccccc3OC)cnn12`, in assay [1], the IC50 was found to be 0.011 µM. In addition, the inhibition in [2] turned out to be 20%; in assay [3] it was 16%; in assay [4] it was 24%; in assay [5], 74%. Besides, the Activity entry in assay [10] was “Dose-dependent effect”.

For the molecule `CNc1nc(C)nc2c(Cc3cccs3)cnn12`, in assay [1], inhibition was half-maximal at 0.07 µM (IC50).

Turning to `CNc1nc(C)nc2c(C(=O)c3ccccc3)cnn12`, half-maximal inhibition in assay [1] (IC50) was put at 0.12 µM. Further, the inhibition in assay [2] was found to be 16%; in [8], 29%; in assay [3] it was 15%; in assay [9], 17%; in assay [4] it was 11%; in assay [5], 8%.

The molecule `CNc1nc(C(F)(F)F)nc2c(Cc3ccccc3)cnn12` gave an IC50 in assay [1] of 0.077 µM. Further, in assay [10], the Activity result was “Dose-dependent effect”.

For `CCC(O)c1cnn2c(NC)nc(C)nc12` (stereo not given), the half-maximal inhibitory concentration (IC50) in assay [1] was 4.8 µM.

The molecule `CCCc1nc(NC)n2ncc(Cc3ccccc3)c2n1` registered an IC50 in assay [1] of 0.048 µM. In addition, the inhibition in assay [2] came out at 24%; in assay [8], 25%; in [3] it was 20%; in assay [9], 20%; in assay [4], 10%; in [5] it was 16%.

`CCCc1nc(NC)c2ncn(Cc3ccccc3OC)c2n1`: in assay [1], inhibition was half-maximal at 0.007 µM (IC50).

Regarding `CNc1nc(C)nc2c(Cc3ccco3)cnn12`, the half-inhibitory concentration (IC50) in assay [1] amounted to 0.1 µM.

For the molecule `CNc1nc(C)nc2c(-c3cc4ccccc4s3)cnn12`, the IC50 in [1] came out at 3.5 µM.

With `CNc1nc(C)nc2c(-c3cccc(C(C)=O)c3)cnn12`, the concentration for half-maximal inhibition (IC50) in [1] worked out at 0.54 µM.

Consider `CNc1nc(C)nc2c(-c3cccc4ccccc34)cnn12`, for which it took 0.21 µM to reach half-maximal inhibition in [1] (IC50).

As for `CNc1nc(C)nc2c1ncn2Cc1ccccc1OC`, in assay [1], inhibition was half-maximal at 0.061 µM (IC50).

`CNc1nc(C)nc2c1ncn2Cc1ccccc1` gave an IC50 in assay [1] of 0.28 µM.

In assay [1], `CNc1nc(C)nc2c(-c3cc4ccccc4o3)cnn12` returned an IC50 of 6.2 µM.

For the molecule `CCCC#Cc1cnn2c(NC)nc(C)nc12`, half-maximal inhibition in assay [1] (IC50) required 0.41 µM.

In turn, `CC#Cc1cnn2c(NC)nc(C)nc12` showed an IC50 in assay [1] of 6.4 µM.

In the case of `CNc1nc(C)nc2c(-c3cccc([N+](=O)[O-])c3)cnn12`, the IC50 in assay [1] came out at 1.2 µM.

Take `CNc1nc(C)nc2c(Cc3ccc4ccccc4c3)cnn12`: half-maximal inhibition in [1] (IC50) was put at 0.27 µM.

The molecule `CNc1nc(C)nc2c(-c3ccccc3Cl)cnn12` showed a half-maximal inhibitory concentration (IC50) in [1] of 2.9 µM.

Regarding `CNc1nc(C)nc2c(Cc3ccoc3)cnn12`, in assay [1], the IC50 is 0.078 µM.

For `CNc1nc(C(F)(F)F)nc2c1ncn2Cc1ccccc1OC`, the IC50 in assay [1] amounted to 0.0014 µM.

In assay [1], `CNc1nc(C)nc2c(-c3cccs3)cnn12` displayed an IC50 of 2.4 µM.
